ChEMBL document CHEMBL3352174, “Identification of a New RXRα Antagonist Targeting the Coregulator-Binding Site” (ACS Med Chem Lett, 2014)
Calls of active or inactive are those of the source. The calls are words filed in the database; no cut-off is given here.

How the values were obtained:
A549 = assay: Induction of apoptosis in TNFalpha-stimulated human A549 cells assessed as PARP cleavage at 5 and 10 uM pre-treated for 24 hrs before TNFalpha addition by immunoblotting method; assay type: functional, cell-based
Outline: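 A549 or HepG2 cells were treated with compound for 24 h, with or without subsequent TNFα (20 ng/mL) for 30 min. Lysates were immunoblotted for PARP cleavage as the apoptosis marker. One of three to five similar experiments shown.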

[1] = molecular target: T1, Retinoic acid receptor RXR-alpha (Homo sapiens) (UniProt P19793); assay: Antagonist activity against RXRalpha in TNFalpha-stimulated human HepG2 cells assessed as inhibition of AKT phosphorylation at 5 and 10 uM pre-treated for 24 hrs before TNFalpha addition by Western blotting method; assay type: cell-based
T1 sequence (whole entry): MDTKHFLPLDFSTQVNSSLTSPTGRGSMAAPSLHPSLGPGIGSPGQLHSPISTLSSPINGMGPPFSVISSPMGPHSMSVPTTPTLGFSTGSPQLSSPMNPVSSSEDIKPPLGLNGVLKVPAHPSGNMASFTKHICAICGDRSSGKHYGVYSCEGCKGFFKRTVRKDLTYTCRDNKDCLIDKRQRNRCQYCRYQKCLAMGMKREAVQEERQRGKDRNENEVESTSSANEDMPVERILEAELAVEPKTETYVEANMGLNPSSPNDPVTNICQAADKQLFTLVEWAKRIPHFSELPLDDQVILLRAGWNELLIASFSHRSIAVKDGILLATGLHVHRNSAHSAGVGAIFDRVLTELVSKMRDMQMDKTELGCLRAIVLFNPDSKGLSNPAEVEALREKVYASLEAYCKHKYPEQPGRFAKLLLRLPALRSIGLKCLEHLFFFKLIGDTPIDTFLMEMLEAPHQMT
Outline: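 A549 or HepG2 cells were exposed to compound for 24 h, then with or without TNFα (20 ng/mL) for 30 min more. Lysates were immunoblotted for AKT activation. One of three to five similar experiments shown.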

[2] = molecular target: T2, Retinoic acid receptor RXR-beta (Homo sapiens) (UniProt P28702); assay: Antagonist activity against RXRbeta ligand binding domain (unknown origin) expressed in human HEK293T cells assessed as inhibition of 9-cis-RA-induced receptor transactivation at 2 and 10 uM after 18 hrs by luciferase reporter gene based mammalian one-hybrid assay; assay type: cell-based; details: HEK-293T
T2 sequence (whole entry): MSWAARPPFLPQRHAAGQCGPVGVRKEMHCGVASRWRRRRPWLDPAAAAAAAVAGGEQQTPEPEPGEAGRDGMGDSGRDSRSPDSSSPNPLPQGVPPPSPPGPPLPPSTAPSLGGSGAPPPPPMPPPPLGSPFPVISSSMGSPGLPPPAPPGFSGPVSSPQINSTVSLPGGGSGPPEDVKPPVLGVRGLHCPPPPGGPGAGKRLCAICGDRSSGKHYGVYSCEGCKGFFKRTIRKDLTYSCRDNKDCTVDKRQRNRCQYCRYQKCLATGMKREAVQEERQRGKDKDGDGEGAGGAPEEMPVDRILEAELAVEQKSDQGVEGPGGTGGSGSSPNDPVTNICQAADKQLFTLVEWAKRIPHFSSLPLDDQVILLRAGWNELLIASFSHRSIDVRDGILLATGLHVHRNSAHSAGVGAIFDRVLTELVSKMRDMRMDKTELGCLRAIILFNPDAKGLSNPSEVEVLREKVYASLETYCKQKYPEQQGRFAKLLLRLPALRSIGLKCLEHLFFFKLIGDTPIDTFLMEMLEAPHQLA

[3] = molecular target: T3, Retinoic acid receptor gamma (Homo sapiens) (UniProt P13631); assay: Antagonist activity against RARgamma ligand binding domain (unknown origin) expressed in human MCF7 cells assessed as inhibition of ATRA-induced receptor transactivation at 10 uM after 18 hrs by luciferase reporter gene based mammalian one-hybrid assay; assay type: cell-based
T3 sequence (whole entry): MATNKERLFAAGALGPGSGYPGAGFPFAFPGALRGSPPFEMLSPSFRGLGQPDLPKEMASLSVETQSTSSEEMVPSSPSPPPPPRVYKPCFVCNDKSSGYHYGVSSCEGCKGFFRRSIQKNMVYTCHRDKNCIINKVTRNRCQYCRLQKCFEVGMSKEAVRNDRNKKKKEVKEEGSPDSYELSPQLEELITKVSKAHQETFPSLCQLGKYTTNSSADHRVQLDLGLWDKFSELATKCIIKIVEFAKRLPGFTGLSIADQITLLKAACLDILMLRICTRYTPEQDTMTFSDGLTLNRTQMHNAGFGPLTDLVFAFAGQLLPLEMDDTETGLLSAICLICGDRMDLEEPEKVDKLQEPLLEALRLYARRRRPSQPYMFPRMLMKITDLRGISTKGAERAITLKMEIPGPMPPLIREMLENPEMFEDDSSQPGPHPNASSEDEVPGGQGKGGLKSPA
Outline: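 MCF-7 cells co-transfected with pG5-Luc and the pBind-LBD fusion: Nur77, RARγ or ER. Agonists were all-trans-RA 10⁻⁷ M for RARγ and Nur77, and propyl pyrazole triol 10 μM for ER. Compound at 10 μM for 18 h. Dual-luciferase read-out normalized to Renilla. Mean ± SD.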

[4] = molecular target: T4, Glucocorticoid receptor (Homo sapiens) (UniProt P04150); assay: Antagonist activity against GRalpha ligand binding domain (unknown origin) expressed in human MCF7 cells assessed as inhibition of dexamethasone-induced receptor transactivation at 10 uM after 18 hrs by luciferase reporter gene based mammalian one-hybrid assay; assay type: cell-based
T4 sequence (whole entry): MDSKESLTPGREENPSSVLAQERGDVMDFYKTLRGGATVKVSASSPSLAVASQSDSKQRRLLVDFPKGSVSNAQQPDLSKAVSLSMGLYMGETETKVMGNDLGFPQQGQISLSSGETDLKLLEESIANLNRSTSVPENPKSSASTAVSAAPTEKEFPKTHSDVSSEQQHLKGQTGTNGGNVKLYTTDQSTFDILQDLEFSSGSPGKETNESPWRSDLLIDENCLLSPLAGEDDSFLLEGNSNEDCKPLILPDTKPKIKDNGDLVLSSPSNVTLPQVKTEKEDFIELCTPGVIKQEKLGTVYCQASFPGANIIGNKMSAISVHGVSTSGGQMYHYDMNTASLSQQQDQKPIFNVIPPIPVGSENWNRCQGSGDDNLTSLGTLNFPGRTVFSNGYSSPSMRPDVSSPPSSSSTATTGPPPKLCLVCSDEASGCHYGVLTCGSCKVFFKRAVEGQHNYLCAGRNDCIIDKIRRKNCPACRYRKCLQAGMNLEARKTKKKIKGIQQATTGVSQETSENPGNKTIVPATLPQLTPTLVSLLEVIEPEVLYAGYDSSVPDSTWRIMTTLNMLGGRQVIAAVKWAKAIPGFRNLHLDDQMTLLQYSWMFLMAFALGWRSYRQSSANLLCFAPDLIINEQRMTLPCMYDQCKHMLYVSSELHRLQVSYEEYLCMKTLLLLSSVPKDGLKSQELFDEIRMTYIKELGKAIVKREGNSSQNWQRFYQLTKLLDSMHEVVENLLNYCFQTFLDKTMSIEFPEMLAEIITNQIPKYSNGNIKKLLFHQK

inhibition [1]: Active
inhibition [2]: Active
inhibition [3]: Active
inhibition [4]: inactive
SMILES: Cc1cc(=O)oc2c(/C=N/NC(=O)CSc3nc4ccccc4s3)c(O)ccc12
Activity (A549): Active
